High-throughput results (PubChem BioAssay)
NSD2 HMT inh = NSD2 histone methyltransferase inhibitors, primary screen, biochemical, AlphaScreen, single concentration, set 2; NSD2 peptide methylation, 120 min; inhibition, % at 12.5 µM; actives 0.54% (n = 310,000); AID 743445, 2014; in the data active = inhibition above about 50%
Target sequence (O96028 whole entry, looked up): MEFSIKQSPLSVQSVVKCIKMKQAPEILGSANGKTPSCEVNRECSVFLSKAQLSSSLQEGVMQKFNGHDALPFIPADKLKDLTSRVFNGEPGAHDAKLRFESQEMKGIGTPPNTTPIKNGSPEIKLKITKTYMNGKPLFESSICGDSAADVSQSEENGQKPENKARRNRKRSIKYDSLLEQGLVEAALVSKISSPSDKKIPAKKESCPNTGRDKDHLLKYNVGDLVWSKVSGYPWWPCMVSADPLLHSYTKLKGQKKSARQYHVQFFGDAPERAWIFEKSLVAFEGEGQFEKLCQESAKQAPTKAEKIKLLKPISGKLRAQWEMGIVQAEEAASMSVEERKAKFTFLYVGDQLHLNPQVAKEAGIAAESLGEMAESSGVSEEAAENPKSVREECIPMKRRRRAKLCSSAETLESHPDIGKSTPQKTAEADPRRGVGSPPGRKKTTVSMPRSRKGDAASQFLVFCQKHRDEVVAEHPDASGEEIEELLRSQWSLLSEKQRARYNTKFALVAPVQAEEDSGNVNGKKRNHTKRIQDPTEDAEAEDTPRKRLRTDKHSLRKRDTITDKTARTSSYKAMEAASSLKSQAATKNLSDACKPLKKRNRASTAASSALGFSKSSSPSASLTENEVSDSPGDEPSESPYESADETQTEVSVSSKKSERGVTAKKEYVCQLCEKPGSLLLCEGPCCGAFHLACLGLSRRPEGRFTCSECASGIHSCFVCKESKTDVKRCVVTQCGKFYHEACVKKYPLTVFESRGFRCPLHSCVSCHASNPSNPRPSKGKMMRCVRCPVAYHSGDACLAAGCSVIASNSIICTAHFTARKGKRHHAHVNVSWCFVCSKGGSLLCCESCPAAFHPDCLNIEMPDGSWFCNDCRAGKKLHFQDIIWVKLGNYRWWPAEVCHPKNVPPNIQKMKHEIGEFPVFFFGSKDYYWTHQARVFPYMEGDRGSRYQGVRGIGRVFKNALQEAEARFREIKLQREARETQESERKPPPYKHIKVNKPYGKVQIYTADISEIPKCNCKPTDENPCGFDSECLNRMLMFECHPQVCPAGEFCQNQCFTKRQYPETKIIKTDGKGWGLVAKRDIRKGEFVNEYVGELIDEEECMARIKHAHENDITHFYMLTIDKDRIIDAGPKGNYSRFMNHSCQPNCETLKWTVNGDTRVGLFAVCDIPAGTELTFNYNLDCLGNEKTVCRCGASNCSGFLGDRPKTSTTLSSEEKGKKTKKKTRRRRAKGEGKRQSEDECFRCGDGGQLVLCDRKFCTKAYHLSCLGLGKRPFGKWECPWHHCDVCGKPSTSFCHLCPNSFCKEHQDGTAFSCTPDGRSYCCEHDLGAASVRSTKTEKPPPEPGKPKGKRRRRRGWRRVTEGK
SR-BI HDL uptake = inhibitors of SR-BI mediated HDL lipid uptake, primary screen, ldlA[mSR-BI] cells, fluorescence, single point | ldlA[mSR-BI] CHO cells, DiI-HDL uptake fluorescence, 3 h | AID 488896, 2010 | inhibition, % at 12.5 µM | Scavenger receptor class B member 1 (Mus musculus), Q61009 | actives 0.96% (n = 320,000);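 active = mean replicate inhibition of at least 70% and a set share of replicates each scoring 70 or more; inconclusive = meets just one of the two criteria; inactive = fails both criteria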;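 also: 0% = median of neutral control wells and 100% = median of positive control wells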
Xi reactivation = activators of inactive X chromosome reactivation, primary screen, imaging, XiGFP fibroblasts, GFP high-content imaging, set 2; XiGFP mouse fibroblasts, % GFP-positive cells imaging, 3 d; cells co-treated with 5-aza-dC sensitizer; scaled so ellipticine positive control = 100%; activation, % at 7.58 µM; actives 0.055% (n = 360,000); AID 743238, 2013;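 active = mean normalized replicate activation at least 10% and every replicate at or above 10%; inconclusive = only one of the two criteria met; inactive = mean below 10% and not all replicates reach 10%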;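 also: 0% = median of on-plate neutral control wells and 100% = ellipticine 6 µM median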
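Schedule: 3 d treatment, 15 min room-temperature fixation; system: 68-5-11 XiGFP fibroblast line; buffer or medium: DMEM plus 5-aza-dC sensitizer; control set: ellipticine 6 µM positive control; compound: one concentration, pinned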
sPLA2-III inh = human group III sPLA2 inhibitors, primary screen, biochemical, QFRET, BODIPY PC-A2 liposome substrate | Group 3 secretory phospholipase A2 (Homo sapiens), Q9NZ20 | QFRET BODIPY PC-A2 liposome hydrolysis, fluorescence | inhibition, % at 12.2 µM | actives 0.56% (n = 370,000) | AID 743126, 2013;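 active = inhibition above mean plus 3 SD of compounds lying within the high and low control bounds, cut at about 19% in these data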;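 also: 0% = median of test compound wells and 100% = no enzyme DMSO wells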
ARNT TACC3 PPI = disruptors of ARNT/TACC3 protein interaction, primary screen, biochemical, AlphaScreen, single concentration; Transforming acidic coiled-coil-containing protein 3 (Homo sapiens), Q9Y6A5; AlphaScreen His-ARNT PAS-B/GST-TACC3 binding, luminescence; TACC3 fragment carries E629A point mutation; inhibition, % at 9.99 µM; actives 0.66% (n = 390,000); AID 623870, 2012;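 active = mean inhibition of replicates at least 50% and at least half of replicates each reaching 50%; inconclusive = half or more replicates reach 50% but mean below 50%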;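 also: 0% = complete ARNT plus TACC3 wells and 100% = ARNT alone without TACC3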
SR-BI uptake up = activators of SR-BI mediated DiI-HDL uptake, primary screen, ldlA[mSR-BI] CHO cells, DiI fluorescence. 3 h; 100 = double the neutral-control signal. activation, % at 12.5 µM. actives 0.096% (n = 320,000);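 active = mean replicate activation of at least 60% and every replicate at or above 60%; inconclusive = mean or all-replicate condition met, but not both; inactive = mean below 60% and not all replicates reaching 60%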;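 also: 0% = median plate neutral-control signal and 100% = twice that signal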
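Test system: SR-BI-overexpressing, LDLR-lacking CHO cells. Measured by: DiI fluorescence, bottom read. Medium: Ham's F12 with 0.5% BSA, HEPES 25 mM, pH 7.4. Timing: 3 h uptake period with compound, 37 °C.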
DiI quencher = DiI fluorescence quenching in cell-free counter-screen | shares compounds with SR-BI HDL uptake | cell-free DiI-HDL fluorescence quenching, 30 min | AC50, µM (top dose mostly 35 µM), for the others: at the highest dose activity change, negative = quenching | actives 20% (n = 470);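 active = quenching, a falling signal, with AC50 below a set limit tied to the top valid dose, actives reach about 32 µM in these data; inconclusive = no clear call, values can overlap the other calls; inactive = rising signal, and the rest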
Active calls of the source: *; ? = inconclusive; nt = not tested or not shown. Hits are enriched below; roughly 2% of the tested compounds scored in any of these assays.

SMILES | NSD2 HMT inh | SR-BI HDL uptake | Xi reactivation | sPLA2-III inh | ARNT TACC3 PPI | SR-BI uptake up | DiI quencher
Cc1c(C(=O)OCCOC(C)C)[nH]c2c1C(=O)CC(c1ccco1)C2 (configuration not stated) | nt | 89* | nt | nt | -5 | -89 | -1%
Cc1cc(C(=O)C(C)OC(=O)C2=NNC(=O)CC2)c(C)n1-c1ccc(OC(F)F)cc1 (configuration not stated) | 0 | 82* | nt | 1 | 3 | -82 | -2%
COc1ccc(C(=O)Nc2ccc(/C(C)=N/NC(=O)c3ccncc3)cc2)cc1 | -1 | 46 | 0 | 9 | -2 | -46 | nt
COCCN(C(=O)COC(=O)c1ccccc1Cc1ccccc1)c1c(N)n(Cc2ccccc2)c(=O)[nH]c1=O | -1 | 64 | 0 | -22 | 3 | -64 | nt
Cc1cc(Nc2nc3ccccc3[nH]c2=O)n(-c2ccccc2)n1 | nt | 16 | nt | 3 | -2 | -16 | nt
O=C(c1ccc(S(=O)(=O)NCc2ccco2)cc1)N1CCN(Cc2ccccc2F)CC1 | 5 | 68 | 0 | -15 | 7 | -68 | -5%
Cc1nc2ccccc2c2oc(C(=O)Nc3ccc(C(C)C)cc3)cc12 | -2 | 46 | 0 | -14 | nt | -46 | nt
COc1cc(OC)cc(C(=O)N[C@H](C(=O)OCC(=O)c2ccc3c(c2)NC(=O)CO3)C(C)C)c1 | -2 | -16 | nt | -11 | -1 | 16 | 6%
COc1ccc(-c2[nH]ncc2N=Nc2ccccc2)cc1 | 3 | 61 | 0 | -13 | 7 | -61 | nt
CCCC(C)(C)C(=O)N1CCC1(C)C(=O)Nc1ccc2c(c1)OCCO2 (configuration not stated) | -5 | nt | 0 | 0 | nt | nt | nt
COc1cc(/C=C/C(=O)Nc2cccc(S(=O)(=O)NC3=NCCCCC3)c2)ccc1OCC#N | -3 | 75* | 0 | -23 | -5 | -75 | 0%
CCOC(=O)N1CCC(NC(=O)c2ccc3c(c2)N(Cc2ccc(F)cc2)CCS3)CC1 | nt | 72* | 0 | 4 | nt | -72 | -11%
Cn1nc(-c2ccc(Cl)cc2)c2cc(C(=O)NCCCN3CCOCC3)sc21 | nt | 72* | nt | nt | 31 | -72 | 1%
N#CCC(=O)Nc1ccc(C(=O)OCC(=O)C23CC4CC(CC(C4)C2)C3)cc1 | -1 | 1 | 0 | -37 | -1 | -1 | nt
CCc1cc2cc3c(cc2nc1SCC(=O)OC(C)C)OCO3 | -4 | 77* | 0 | 0 | -2 | -77 | 4%
Cc1c(C(=O)OCc2ccccc2)[nH]c2c1C(=O)CC(c1ccco1)C2 (configuration not stated) | nt | 84* | nt | nt | -5 | -84 | -3%
COc1ccc(N2C(=O)c3n[nH]c(C)c3C2c2cccc(C(F)(F)F)c2)cc1 (configuration not stated) | 0 | nt | 0 | -2 | nt | nt | nt
NC(=O)c1cc(-c2ccccc2)sc1NC(=O)CN1CCCCC1 | 5 | 73* | 0 | -12 | nt | -73 | 4%
CN(Cc1cc(Cl)cc(Cl)c1O)Cc1c(O)ccc2ccccc12 | 0 | 103* | 0 | -17 | 9 | -103 | 1.9µM*
O=C(NNC(=O)c1ccccc1O)c1ccc(S(=O)(=O)Nc2ccccc2)cc1 | 0 | 113* | 0 | -4 | 14 | -113 | 0.4µM*
CCn1ccnc1CN(C)C(=O)c1cc(COc2c(F)cccc2F)on1 | -1 | 17 | 0 | -1 | 4 | -17 | nt
CCCN(CCC)CCNC(=O)c1cc2c(-c3ccc(Cl)cc3)nn(C)c2s1 | 3 | 58 | 0 | -5 | 24 | -58 | nt
COc1ccc(-c2nnn(CC(=O)N(C3CCCCC3)C(C)C(=O)NC3CCCC3)n2)cc1OC (configuration not stated) | 0 | 86* | nt | -5 | -5 | -86 | 1%
CSc1ccccc1OCc1cc(C(=O)N(C)Cc2c(C)n[nH]c2C)no1 | 2 | 78* | nt | nt | -3 | -78 | -4%
Cn1c(C(=O)N2CCC(C(=O)N3CCN(Cc4ccc5c(c4)OCO5)CC3)CC2)cc2sccc21 | nt | 72* | 0 | -7 | 4 | -72 | -3%
SMILES | NSD2 HMT inh | SR-BI HDL uptake | Xi reactivation | sPLA2-III inh | ARNT TACC3 PPI | SR-BI uptake up | DiI quencher
Cc1ccc(C)n1-c1cc([N+](=O)[O-])ccc1-n1ccnc1 | 3 | nt | 0 | 4 | nt | nt | nt
CC1CCCCC1NC(=O)C1CCN(C(=O)c2sccc2-n2cccc2)CC1 (configuration not stated) | nt | 44 | 0 | 1 | -4 | -44 | -2%
C=CCn1c(SCC(=O)N2CCN(c3ccc(F)cc3)CC2)nnc1-c1ccco1 | nt | 19 | 0 | 2 | -3 | -19 | nt
COc1ccccc1CCc1nnc(CCC(=O)N(C)Cc2cccc3cnccc23)o1 | 2 | 75* | 1 | -2 | nt | -75 | 0%
COc1ccc(-c2cc(C(F)(F)F)nc(SCCC(=O)N3CCN4CCCC4C3)n2)cc1 (configuration not stated) | 0 | ? | nt | -12 | 8 | -73 | -3%
COC(=O)[C@H]1[C@H](CO)[C@H]2Cn3c(ccc(-c4ccccc4)c3=O)[C@H]2N1Cc1ccccn1 | nt | nt | 1 | nt | 9 | nt | nt
COc1ccc(CN2CCN(C(=O)c3ccc(S(=O)(=O)NCc4ccco4)cc3)CC2)cc1 | 2 | 93* | 0 | -11 | 3 | -93 | -5%
CN(C)CCNc1ncnc2c1sc1nc(N3CCCC3)c3c(c12)CC(C)(C)OC3 | 13 | 18 | 0 | -13 | 11 | -18 | nt
CC(C)C(C(=O)OCC(=O)c1ccc2c(c1)NC(=O)CO2)N1C(=O)c2ccccc2C1=O (configuration not stated) | nt | 23 | nt | -3 | -3 | -23 | -1%
CN1CCN(C(=O)/C(=C\c2cccs2)NC(=O)c2ccccc2)CC1 | 0 | nt | 0 | 0 | 0 | nt | nt
